Calls of active or inactive are those of the source. No cut-off for these calls is given here.
Assays:
PC-3 = assay: Cytotoxicity against human PC3 cells assessed as cell growth inhibition after 48 hrs by MTT assay; format: functional, cell-based; details: PC-3, 48 h
MDA-MB-231 = assay: Cytotoxicity against human MDA-MB-231 cells assessed as cell growth inhibition after 48 hrs by MTT assay; format: functional, cell-based; details: MDA-MB-231, 48 h
HeLa = assay: Cytotoxicity against human HeLa cells assessed as cell growth inhibition after 48 hrs by MTT assay; format: functional, cell-based
A549 [1] = assay: Cytotoxicity against human A549 cells assessed as cell growth inhibition after 48 hrs by MTT assay; format: functional, cell-based; details: A549, 48 h
HT-1080 = assay: Cytotoxicity against human HT1080 cells assessed as cell growth inhibition after 48 hrs by MTT assay; format: functional, cell-based; details: HT-1080, 48 h
HEK-293T = assay: Cytotoxicity against HEK293T cells assessed as cell growth inhibition after 48 hrs by MTT assay; format: cell-based; details: Homo sapiens
A549 [2] = assay: Induction of apoptosis in human A549 cells assessed as formation of shrinked nuclei at cytotoxic IC50 concentration after 24 hrs by Hoechst 33242-staining based fluorescent microscopy; format: functional, cell-based
How it was run: (§1)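 A549 cells (5×10^4/well) adhered 24 h on coverslips, exposed 24 h to IC50 concentration, fixed 10 min in 4% paraformaldehyde at 4 °C, stained with Hoechst 33242 (5 µg/mL) 30 min at room temperature. Nuclear morphology examined by fluorescence microscopy (ex 350/em 460 nm, 40x).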

A549 [3] = assay: Induction of apoptosis in human A549 cells assessed as loss of mitochondrial membrane potential at cytotoxic IC50 concentration after 24 hrs by rhodamine-123 dye based spectrofluorometery relative to control; format: functional
How it was run: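 A549 cells (5×10^5 cells/mL) adhered overnight, treated 24 h at IC50 concentration, trypsinised, washed and stained with rhodamine-123 (10 µg/mL) in PBS 30 min at room temperature. After two PBS washes, fluorescence measured by spectrofluorometer versus DMSO control; mean ± SD of three independent experiments.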

A549 [4] = assay: Induction of apoptosis in human A549 cells assessed as necrotic cells at cytotoxic IC50 concentration after 24 hrs by Annexin V-FITC/propidium iodide dual staining based flow cytometry (reference value: 3.7%); format: functional
A549 [5] = assay: Induction of ROS production in human A549 cells at cytotoxic IC50 concentration after 24 hrs by DCFH-DA-dye based fluorescent microscopy; format: functional, cell-based
[6] = Selectivity index, ratio of IC50 for HEK293T cells to IC50 for human A549 cells; format: toxicity; details: HEK293T cells versus A549 cells, read-out: Ratio IC50
[7] = Selectivity index, ratio of IC50 for HEK293T cells to IC50 for human PC3 cells; format: toxicity; details: HEK293T cells versus PC3 cells, read-out: Ratio IC50
A549 [8] = assay: Inhibition of filamentous actin polymerization in human A549 cells assessed as reduction in F-actin extension at the periphery at cytotoxic IC50 concentration after 24 hrs by rhodamine-phalloidin/Hoechst 33242 double staining based fluorescent microscopy; format: cell-based
How it was run: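 A549 cells (1×10^6/well) grown on coverslips 24 h, treated 24 h at IC50 concentration, PBS-washed, fixed in 4% paraformaldehyde. Stained with rhodamine-phalloidin for F-actin and Hoechst 33242 for nuclei, mounted in anti-fade, imaged by fluorescence microscopy at 20X; DMSO-treated cells as control.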

A549 [9] = assay: Induction of apoptosis in human A549 cells assessed as viable cells at cytotoxic IC50 concentration after 24 hrs by Annexin V-FITC/propidium iodide dual staining based flow cytometry (reference value: 84.8%); format: functional
[10] = Selectivity index, ratio of IC50 for HEK293T cells to IC50 for human HT1080 cells; format: toxicity; details: HEK293T cells versus HT1080 cells, read-out: Ratio IC50
A549 [11] = assay: Induction of apoptosis in human A549 cells assessed as late apoptotic cells at cytotoxic IC50 concentration after 24 hrs by Annexin V-FITC/propidium iodide dual staining based flow cytometry (reference value: 1.6%); format: functional
A549 [12] = assay: Induction of apoptosis in human A549 cells assessed as early apoptotic cells at cytotoxic IC50 concentration after 24 hrs by Annexin V-FITC/propidium iodide dual staining based flow cyclometry (reference value: 9.8%); format: functional
[13] = Selectivity index, ratio of IC50 for HEK293T cells to IC50 for human HeLa cells; format: toxicity; details: HEK293T cells versus HeLa cells, read-out: Ratio IC50
A549 [14] = assay: Induction of apoptosis in human A549 cells assessed as formation of fragmented nuclei at cytotoxic IC50 concentration after 24 hrs by Hoechst 33242-staining based fluorescent microscopy; format: functional, cell-based; how it was run: as §1
A549 [15] = assay: Antimigratory activity in human A549 cells assessed as reduction in wound healing at cytotoxic IC50 concentration after 24 to 48 hrs by phase contrast microscopy; format: functional, cell-based
How it was run: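 A549 cells (5×10^5/well) grown 24 h to confluent monolayer, scratched with sterile 200 µL pipette tip, washed twice with PBS. Medium with compound at its IC50 added; untreated wells as control. Wound closure photographed by phase contrast microscopy at 0, 24 and 48 h in three or more random fields.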

[16] = Selectivity index, ratio of IC50 for HEK293T cells to IC50 for human MDA-MB-231 cells; format: toxicity; details: HEK293T cells versus MDA-MB-231 cells, read-out: Ratio IC50

Structure (SMILES)	IC50 (PC-3) [µM]	IC50 (MDA-MB-231) [µM]	IC50 (HeLa) [µM]	IC50 (A549 [1]) [µM]	IC50 (HT-1080) [µM]	IC50 (HEK-293T) [µM]	also measured
COc1ccc(-c2nc3cc(/C=C4\SC(=O)NC4=O)ccc3[nH]2)cc1OC	8.72	13.6	7.83	0.57	2.43	21.7	
COc1cc(OC)c(-c2nc3cc(/C=C4\SC(=O)N(CC(=O)N5CCCCC5)C4=O)ccc3[nH]2)cc1OC	> 50	> 50	6.89	14.5	8.76	> 50	
COc1cc(-c2nc3cc(/C=C4\SC(=O)N(Cc5cc(OC)c(OC)c(OC)c5)C4=O)ccc3[nH]2)ccc1OCC(C)C	0.11	4.37	0.25	0.096	0.16	6.65	Activity (A549 [2]): Active; Activity (A549 [3]): 37.3%; Activity (A549 [4]): 3.7%; Activity (A549 [5]): Active; selectivity ratio [6]: 69.3; selectivity ratio [7]: 60.5; inhibition (A549 [8]): Active; Activity (A549 [9]): 66.1%; selectivity ratio [10]: 41.6; Activity (A549 [11]): 8.3%; Activity (A549 [12]): 21.9%; selectivity ratio [13]: 26.6; Activity (A549 [14]): Active; Activity (A549 [15]): Active; selectivity ratio [16]: 1.5
COc1cc(-c2nc3cc(/C=C4\SC(=O)N(Cc5cccc(C)c5)C4=O)ccc3[nH]2)cc(OC)c1OC	4.37	3.26	1.44	0.93	4.58	18.9	
COc1cc(-c2nc3cc(/C=C4\SC(=O)N(CC(=O)N5CCCC5)C4=O)ccc3[nH]2)cc(OC)c1OC	8.37	2.88	4.78	0.91	2.47	12.7	
COc1ccc(-c2nc3cc(/C=C4\SC(=O)N(Cc5cc(OC)c(OC)c(OC)c5)C4=O)ccc3[nH]2)cc1OC	> 50	29.1	0.32	0.13	0.27	6.76	Activity (A549 [2]): Active; Activity (A549 [3]): 31.6%; Activity (A549 [4]): 2.7%; Activity (A549 [5]): Active; selectivity ratio [6]: 52; inhibition (A549 [8]): Active; Activity (A549 [9]): 63.5%; selectivity ratio [10]: 25.3; Activity (A549 [11]): 8.7%; Activity (A549 [12]): 25.1%; selectivity ratio [13]: 21.1; Activity (A549 [14]): Active; Activity (A549 [15]): Active
COc1cc(OC)c(-c2nc3cc(/C=C4\SC(=O)NC4=O)ccc3[nH]2)cc1OC	6.32	24.5	15.4	1.84	6.35	15.3	
COc1ccc(-c2nc3cc(/C=C4\SC(=O)N(CC(=O)N5CCOCC5)C4=O)ccc3[nH]2)cc1OC	> 50	> 50	7.51	8.93	3.32	> 50	
COc1cc(OC)c(-c2nc3cc(/C=C4\SC(=O)N(Cc5cccc(C)c5)C4=O)ccc3[nH]2)cc1OC	0.63	1.78	0.18	0.13	0.19	3.35	selectivity ratio [6]: 25.8; selectivity ratio [7]: 5.3; selectivity ratio [10]: 17.6; selectivity ratio [13]: 18.6; selectivity ratio [16]: 1.9
COc1cc(-c2nc3cc(/C=C4\SC(=O)N(CC(=O)N5CCOCC5)C4=O)ccc3[nH]2)cc(OC)c1OC	5.94	14.9	16.3	2.93	1.68	18.8	
COc1cc(OC)c(-c2nc3cc(/C=C4\SC(=O)N(CC(=O)N5CCOCC5)C4=O)ccc3[nH]2)cc1OC	11.7	21.3	0.51	0.66	1.12	35.7	
COc1cc(-c2nc3cc(/C=C4\SC(=O)NC4=O)ccc3[nH]2)ccc1OCC(C)C	2.98	7.78	5.22	5.11	4.45	14.1	
COc1cc(-c2nc3cc(/C=C4\SC(=O)N(Cc5ccccc5)C4=O)ccc3[nH]2)cc(OC)c1OC	2.5	2.29	0.95	0.67	0.66	8.21	
COc1cc(CN2C(=O)S/C(=C\c3ccc4[nH]c(-c5cc(OC)c(OC)c(OC)c5)nc4c3)C2=O)cc(OC)c1OC	10.2	0.27	2.24	0.53	0.98	16.6	
COc1ccc(-c2nc3cc(/C=C4\SC(=O)N(CC(=O)c5ccccc5)C4=O)ccc3[nH]2)cc1OC	0.43	2.04	7.48	0.74	0.59	27.8	
COc1cc(-c2nc3cc(/C=C4\SC(=O)N(CC(=O)N5CCCCC5)C4=O)ccc3[nH]2)cc(OC)c1OC	14.7	34.9	23.3	0.98	3.65	21.5	
COc1cc(-c2nc3cc(/C=C4\SC(=O)NC4=O)ccc3[nH]2)cc(OC)c1OC	12	6.83	1.67	3.57	3.12	13.6	
COc1cc(-c2nc3cc(/C=C4\SC(=O)N(CC(=O)c5ccccc5)C4=O)ccc3[nH]2)cc(OC)c1OC	> 50	> 50	26.3	0.88	0.57	13.6	

From ChEMBL document CHEMBL4190240, “Conventional and microwave-assisted synthesis of new 1H-benzimidazole-thiazolidinedione derivatives: A potential anticancer scaffold” (Eur J Med Chem, 2017)
